Test results from ChEMBL document CHEMBL1131373, “Novel nonpeptide CCK-B antagonists: design and development of quinazolinone derivatives as potent, selective, and orally active CCK-B antagonists” (J Med Chem, 1998).

Assays:
[1] = target: T1, Gastrin/cholecystokinin type B receptor (Mus musculus, UniProt P56481); experiment: Binding affinity towards Cholecystokinin type B receptor (CCK-B) receptor in mouse cerebral cortex using [125I]bolton Hunter CCK-8 as radioligand; type: tissue-based
T1 sequence (P56481 whole entry): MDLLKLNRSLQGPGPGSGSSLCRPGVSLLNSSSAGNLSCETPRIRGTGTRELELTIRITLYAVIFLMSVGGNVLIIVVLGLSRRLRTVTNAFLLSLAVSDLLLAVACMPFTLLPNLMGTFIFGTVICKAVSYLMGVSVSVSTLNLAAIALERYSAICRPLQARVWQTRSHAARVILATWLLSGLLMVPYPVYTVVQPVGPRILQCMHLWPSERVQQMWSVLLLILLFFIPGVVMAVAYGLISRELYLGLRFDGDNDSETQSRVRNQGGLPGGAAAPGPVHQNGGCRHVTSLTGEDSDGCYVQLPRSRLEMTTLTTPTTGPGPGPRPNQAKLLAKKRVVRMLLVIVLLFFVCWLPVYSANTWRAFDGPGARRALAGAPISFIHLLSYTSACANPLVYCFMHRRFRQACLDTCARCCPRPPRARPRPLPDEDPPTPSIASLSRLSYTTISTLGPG

[2] = target: T2, Cholecystokinin receptor type A (Rattus norvegicus, UniProt P30551); experiment: Binding affinity towards Cholecystokinin type A receptor (CCK-A) receptor from rat pancreas using [125I]bolton Hunter CCK-8 as radioligand
T2 sequence (P30551 whole entry): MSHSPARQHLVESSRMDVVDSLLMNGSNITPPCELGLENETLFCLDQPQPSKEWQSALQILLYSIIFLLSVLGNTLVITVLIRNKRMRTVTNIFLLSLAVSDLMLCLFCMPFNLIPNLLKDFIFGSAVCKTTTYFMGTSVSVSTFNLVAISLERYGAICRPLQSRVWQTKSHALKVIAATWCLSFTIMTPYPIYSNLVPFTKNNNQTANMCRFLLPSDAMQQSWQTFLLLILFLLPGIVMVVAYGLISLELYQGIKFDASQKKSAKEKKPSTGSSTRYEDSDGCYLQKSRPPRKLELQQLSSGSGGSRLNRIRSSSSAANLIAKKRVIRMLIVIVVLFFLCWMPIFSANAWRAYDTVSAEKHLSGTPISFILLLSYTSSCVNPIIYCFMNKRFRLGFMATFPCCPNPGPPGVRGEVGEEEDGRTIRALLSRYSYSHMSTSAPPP
Procedure, shortened: (§1)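 IC50 = concentration giving half-maximal inhibition of specific [125I]Bolton Hunter CCK-8 binding, with CCK-B sites from mouse cerebral cortex and CCK-A sites from rat pancreas. Weaker compounds given as % inhibition at 10 μM. Values are geometric means of at least three separate experiments; statistical errors 15% of the mean.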

[3] = target: T3, Cholecystokinin receptor type A (Rattus norvegicus) (UniProt P30551); experiment: Binding affinity towards Cholecystokinin type A receptor (CCK-A) receptor from rat pancreas using [125I]bolton Hunter CCK-8 as radioligand at a concentration of 10 um; procedure, shortened: as §1
T3 sequence (whole entry): T2 sequence (P30551 whole entry)

[4] = target: T4, Gastrin/cholecystokinin type B receptor (Mus musculus) (UniProt P56481); experiment: Binding affinity towards Cholecystokinin type B receptor (CCK-B) receptor in mouse cerebral cortex using [125I]bolton Hunter CCK-8 as radioligand at a concentration of 10 um; type: tissue-based; procedure, shortened: as §1
T4 sequence (whole entry): T1 sequence (P56481 whole entry)

[5] = The compound was tested for systemic plasma clearance(CL) in rats and is expressed in mL/min/kg.; type: ADME, organism-based; details: rat
Procedure, shortened: (§2)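 Fasted male Wistar rats, three per group, given a single oral nominal dose of 10 mg/kg or a single iv nominal dose of 5 mg/kg. Vehicle was either 25:40:35 ethanol/PEG400/5% dextrose water or 10:40:50 dimethylacetamide/PEG400/5% dextrose water. Heparinized plasma taken from a jugular vein cannula at serial times out to 24 h and assayed by validated HPLC-fluorescence. Noncompartmental analysis; %F = dose-normalized po AUC/iv AUC.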

[6] = The compound was tested for percent absolute oral bioavailability (%F) in rats; type: ADME, organism-based; details: rat, in vivo; procedure, shortened: as §2
[7] = The compound tested for maximum observed plasma concentration in rats and is expressed in microgram/mL.; type: ADME, organism-based; details: rat; procedure, shortened: as §2
[8] = The compound was tested for the time to reach maximum observed plasma concentration in rats and is expressed in mins.; type: ADME, organism-based; details: rat; procedure, shortened: as §2
[9] = The compound was tested for percent absolute oral bioavailability (%F) in rats and value in parenthesis indicate percent relative standard deviation (% RSD).; type: ADME, organism-based; details: rat, in vivo, read-out: F (%RSD); procedure, shortened: as §2

Structure (SMILES)	IC50 [1] [µM]	IC50 [2] [µM]	other results
CC(C)Oc1cccc(-n2c(NNC(=O)Nc3ccccc3)nc3ccccc3c2=O)c1	0.015	4.58	
COc1cccc(-n2c(NNC(=O)Nc3cccc(C)c3)nc3ccccc3c2=O)c1	0.2	5.1	
CCOC(=O)c1cccc(NC(=O)NNc2nc3ccccc3c(=O)n2-c2cccc(F)c2)c1	0.026		inhibition [3]: 30%
Cc1cccc(NC(=O)NNc2nc3ccccc3c(=O)n2-c2ccc(Cl)c(Cl)c2)c1	0.097		inhibition [3]: 10%
CCOC(=O)c1cccc(NC(=O)NNc2nc3ccccc3c(=O)n2-c2cccc(Cl)c2)c1	0.033	4.98	
CC(C)Oc1cccc(-n2c(NNC(=O)c3ccc(Br)cc3)nc3ccccc3c2=O)c1	0.088	5.56	
CCOC(=O)c1cccc(NC(=O)NNc2nc3ccccc3c(=O)n2-c2cccc3ccccc23)c1			inhibition [3]: 5%; inhibition [4]: 35%
CCOc1cccc(-n2c(NNC(=O)Nc3cccc(C#N)c3)nc3ccccc3c2=O)c1	0.0058	4.45	
Cc1cccc(NC(=O)NNc2nc3ccccc3c(=O)n2-c2cccc(N)c2)c1	0.219	0.107	
CC(C)Oc1cccc(-n2c(NNC(=O)Nc3cccc(C(F)(F)F)c3)nc3ccccc3c2=O)c1	0.008	2.24	
O=C(NNc1nc2ccccc2c(=O)n1-c1ccccc1)Nc1ccccc1	1.24	7.33	
CCOc1cccc(-n2c(NNC(=O)Nc3cccc(C)c3)nc3ccccc3c2=O)c1	0.045	2.57	
CCOC(=O)c1cccc(NC(=O)NNc2nc3ccccc3c(=O)n2-c2cccc(OC)c2)c1	0.015	2.33	
CCOC(=O)c1cccc(NC(=O)NNc2nc3ccccc3c(=O)n2-c2cccc(OCC)c2)c1	0.005	1.21	
CC(C)Oc1cccc(-n2c(NNC(=O)Nc3cccc(Cl)c3)nc3ccccc3c2=O)c1	0.0059	2.42	
CCOC(=O)c1cccc(NC(=O)NNc2nc3ccccc3c(=O)n2-c2cccc(N(C)C)c2)c1	0.005	2.65	
COc1ccc(-n2c(NNC(=O)Nc3cccc(C)c3)nc3ccccc3c2=O)cc1OC	2.11		inhibition [3]: 34%
CC(C)Oc1cccc(-n2c(NNC(=O)Nc3cccc(C(=O)OC(C)(C)C)c3)nc3ccccc3c2=O)c1	0.0019	2.96	clearance [5]: 18 mL/min/kg; bioavailability [6]: < 5%; Cmax [7]: < 250 ng/mL
CC(C)Oc1cccc(-n2c(NNC(=O)Nc3cccc(C#N)c3)nc3ccccc3c2=O)c1	0.0012	5.35	
Cc1cccc(NC(=O)NNc2nc3ccccc3c(=O)n2-c2cccc(Cl)c2)c1	0.225		inhibition [3]: 20%
Cc1cccc(NC(=O)NNc2nc3ccccc3c(=O)n2-c2cccc3ccccc23)c1	3.56		inhibition [3]: 7%
CC(C)Oc1cccc(-n2c(NNC(=O)Nc3ccc(C(F)(F)F)cc3)nc3ccccc3c2=O)c1	0.038	2.78	
COc1cccc(N(CC(=O)N(C)c2ccccc2)C(=O)CNC(=O)Nc2cccc(C)c2)c1	0.008	0.14	
COc1ccccc1NC(=O)NNc1nc2ccccc2c(=O)n1-c1cccc(OC(C)C)c1	0.01	4.2	
COc1ccc(NC(=O)NNc2nc3ccccc3c(=O)n2-c2cccc(OC(C)C)c2)cc1	0.025	15.5	
COc1cccc(NC(=O)NNc2nc3ccccc3c(=O)n2-c2cccc(OC(C)C)c2)c1	0.022	7.47	
COc1cccc(N(CC(=O)N(C)c2ccccc2)C(=O)CNC(=O)Nc2cccc(C(=O)O)c2)c1	0.023	0.925	

Structure (SMILES)	IC50 [1] [µM]	IC50 [2] [µM]	other results
Cc1cccc(NC(=O)NNc2nc3ccccc3c(=O)n2-c2ccccc2)c1	1.08		inhibition [3]: 39%
Cc1cccc(NC(=O)NNc2nc3ccccc3c(=O)n2-c2cccc(N(C)C)c2)c1	0.063	4.9	
CCOC(=O)c1cccc(NC(=O)NNc2nc3ccccc3c(=O)n2-c2ccc(OC)cc2)c1	0.592		inhibition [3]: 20%
CN(C)c1cccc(-n2c(CCc3c[nH]c4cc(Br)ccc34)nc3ccccc3c2=O)c1	0.016		
N#Cc1cccc(NC(=O)NNc2nc3ccccc3c(=O)n2-c2ccccc2)c1	0.262		inhibition [3]: 37%
CC(C)Oc1cccc(-n2c(NNC(=O)Nc3ccc(Br)cc3)nc3ccccc3c2=O)c1	0.014	3.43	
CCOC(=O)c1cccc(NC(=O)NNc2nc3ccccc3c(=O)n2-c2cccnc2)c1	0.319	11.2	
CC(C)Oc1cccc(-n2c(NNC(=O)NC3CCCCC3)nc3ccccc3c2=O)c1	0.108	17.3	
CC(C)Oc1cccc(-n2c(NNC(=O)Nc3cccc(C(=O)O)c3)nc3ccccc3c2=O)c1	0.029	8.11	
Cc1cccc(NC(=O)NNc2nc3ccccc3c(=O)n2-c2cccc(OC(C)C)c2)c1	0.011	6.4	
CCOC(=O)c1cccc(NC(=O)NNc2nc3ccccc3c(=O)n2-c2cccc(Cl)c2Cl)c1	0.05	1.66	
CCOC(=O)c1cccc(NC(=O)NNc2nc3ccccc3c(=O)n2-c2cccc(OC(C)C)c2)c1	0.0015	3.47	
CCOC(=O)c1cccc(NC(=O)NNc2nc3ccccc3c(=O)n2-c2ccccc2)c1	0.152		inhibition [3]: 37%
CC(C)Oc1cccc(-n2c(NNC(=O)Nc3cccc([N+](=O)[O-])c3)nc3ccccc3c2=O)c1	0.001	2.56	
Cc1cccc(NC(=O)NNc2nc3ccccc3c(=O)n2-c2cccc(F)c2)c1	0.915		inhibition [3]: 26%
CCOC(=O)c1ccc(NC(=O)NNc2nc3ccccc3c(=O)n2-c2cccc(OC(C)C)c2)cc1	0.057	3.16	
CCOC(=O)c1cccc(NC(=O)NNc2nc3ccccc3c(=O)n2-c2ccc(Cl)c(Cl)c2)c1	0.0024		inhibition [3]: 16%
CCOC(=O)c1cccc(NC(=O)NNc2nc3ccccc3c(=O)n2-c2ccc(OC)c(OC)c2)c1	0.611		inhibition [3]: 20%
CCOC(=O)c1cccc(NC(=O)NNc2nc3ccccc3c(=O)n2-c2ccc(Cl)cc2)c1	0.014		inhibition [3]: 15%
Cc1cccc(NC(=O)NNc2nc3ccccc3c(=O)n2-c2cccnc2)c1	4.28	12.5	
CN(C)c1cccc(-n2c(NNC(=O)Nc3cccc(C#N)c3)nc3ccccc3c2=O)c1	0.014	7.1	clearance [5]: 29.5 mL/min/kg; Cmax [7]: 910 ng/mL; Tmax [8]: 25 min; bioavailability [9]: 22%
Cc1cccc(NC(=O)NNc2nc3ccccc3c(=O)n2-c2ccc(Cl)cc2)c1	1.17		inhibition [3]: 10%
Cc1cccc(NC(=O)NNc2nc3ccccc3c(=O)n2-c2cccc(Cl)c2Cl)c1	0.073	3.01	
CC(C)Oc1cccc(-n2c(NNC(=O)Nc3ccc(Cl)cc3)nc3ccccc3c2=O)c1	0.014	3.59	
COC(=O)c1cccc(NC(=O)N[C@@H]2N=C(c3ccccc3)c3ccccc3N(C)C2=O)c1	0.008		
CC(C)Oc1cccc(-n2c(CCc3c[nH]c4cc(Br)ccc34)nc3ccccc3c2=O)c1	0.0093		
CCOC(=O)c1ccccc1NC(=O)NNc1nc2ccccc2c(=O)n1-c1cccc(OC(C)C)c1	7.67		inhibition [3]: 22%
